Measured values from ChEMBL document CHEMBL3997800, “Discovery of Multitarget Agents Active as Broad-Spectrum Antivirals and Correctors of Cystic Fibrosis Transmembrane Conductance Regulator for Associated Pulmonary Diseases” (J Med Chem, 2017).
Activity calls are given as the source filed them. No cut-off for these calls is given here.

Experiments:
[1] = target: Focal adhesion kinase 1 (Homo sapiens) (UniProt Q05397); assay: Inhibition of […] recombinant human FAK (393 to 698 residues) expressed in baculovirus infected sf9 cells assessed as residual activity at 100 uM using poly(Glu,Tyr)4:1 as substrate by ADP-Glo bioluminescence assay relative to control relative to control
How it was run: (§1)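 Kinase reactions followed manufacturer's instructions with 10-50 ng enzyme, in 10 µL for 10 min at 30 °C; NP-40 or BSA added for some kinases. Compound at 100 µM. Residual activity is the mean of two independent replicates.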

[2] = system: Enterovirus A71; assay: Antiviral activity against Enterovirus 71 TW/70902/08 clinical isolates incubated for 2 to 3 days; format: functional; conditions: Enterovirus A
[3] = system: Enterovirus A71; assay: Antiviral activity against Enterovirus 71 TW/1956/05 clinical isolates incubated for 2 to 3 days; format: functional; conditions: Enterovirus A
[4] = target: CDK2/Cyclin A2 (Homo sapiens) (UniProt P24941+P20248); assay: Inhibition of full-length recombinant human N-terminal GST-tagged CDK2/cyclin A2 expressed in baculovirus infected sf9 cells assessed as residual activity at 100 uM using histone H1 as substrate by ADP-Glo bioluminescence assay relative to control relative to control; how it was run: as §1
[5] = system: Echovirus E11; assay: Antiviral activity against Echovirus 11 after 2 to 3 days; format: functional; conditions: Enterovirus B
[6] = system: Cystic fibrosis transmembrane conductance regulator (Homo sapiens), P13569 [F508del]; assay: Potentiator activity at CFTR F508 deletion mutant (unknown origin) expressed in HEK293 cells assessed as increase in aninon permeability at 10 uM […] by YFP probe based imaging method; format: cell-based
[7] = system: Enterovirus A71; assay: Antiviral activity against Enterovirus 71 TW/96016/08 clinical isolates incubated for 2 to 3 days; format: functional; conditions: Enterovirus A
[8] = target: Serine/threonine-protein kinase pim-1 (Homo sapiens) (UniProt P11309); assay: Inhibition of recombinant human N-terminal GST-tagged pim1 expressed in baculovirus infected sf9 cells assessed as residual activity using KRRRLASLR as substrate at 100 uM by ADP-Glo bioluminescence assay relative to control relative to control; how it was run: as §1
[9] = system: Enterovirus A71; assay: Antiviral activity against Enterovirus 71 TW/2429/04 clinical isolates incubated for 2 to 3 days; format: functional; conditions: Enterovirus A
[10] = system: Enterovirus A71; assay: Antiviral activity against Enterovirus 71 H08300 461#812 clinical isolates incubated for 2 to 3 days; format: functional; conditions: Enterovirus A
[11] = Selectivity index, ratio of CC50 for human RD cells to EC50 for Enterovirus 71; format: toxicity; conditions: read-out: Ratio CC50/EC50
How it was run: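 SI is CC50/EC50. CC50 is from the MTS assay on uninfected RD cells and EC50 from the EV71 CPE-reduction assay, both medians of three dose-response curves run in parallel.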

[12] = target: Glycogen synthase kinase-3 beta (Homo sapiens) (UniProt P49841); assay: Inhibition of full-length recombinant human N-terminal GST-tagged GSK3beta expressed in baculovirus infected sf9 cells assessed as residual activity at 100 uM using YRRAAVPPSPSLSRHSSPHQ(pS)EDEEE as substrate by ADP-Glo bioluminescence assay relative to control relative to control
How it was run: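 Kinase run per the manufacturer's instructions with 10–50 ng enzyme in 10 μL at 30 °C for 10 min. NP-40 or BSA was added for some kinases. Compound was tested at 100 μM, with activity given as % residual. Values are the mean of two independent replicates.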

[13] = target: CDK9/Cyclin K (Homo sapiens) (UniProt P50750+O75909); assay: Inhibition of full-length recombinant human N-terminal GST-tagged CDK9/cyclin K expressed in baculovirus infected sf9 cells assessed as residual activity at 100 uM using KTFCGTPEYLAPEVRREPRILSEEEQEMFRDFDYIADWC as substrate by ADP-Glo bioluminescence assay relative to control relative to control; how it was run: as §1
[14] = target: CDK6/cyclin D1 (Homo sapiens) (UniProt P24385+Q00534); assay: Inhibition of CDK6/cyclin D1 (unknown origin) assessed as residual activity at 100 uM by ADP-Glo bioluminescence assay relative to control relative to control; format: protein-complex assay; how it was run: as §1
[15] = target: Tyrosine-protein kinase HCK (Homo sapiens) (UniProt P08631); assay: Inhibition of full-length recombinant human HCK assessed as residual activity at 100 uM using poly(Glu,Tyr)4:1 as substrate by ADP-Glo bioluminescence assay relative to control relative to control; how it was run: as §1
[16] = Cytotoxicity against human RD cells after 2 to 3 days by MTS method; format: cell-based
How it was run: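 Uninfected RD cells, 20 000/well in 2% FCS medium, run in parallel with the antiviral assay. Three 8-step 1:5 dilution series from 100 μM, 2-3 days. Read-out by 5% MTS, 1.5 h at 37 °C, absorbance 498 nm, as % of untreated controls. CC50 is the 50% metabolic activity point, median of 3 curves.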

[17] = target: Proto-oncogene tyrosine-protein kinase Src (Homo sapiens) (UniProt P12931); assay: Inhibition of full-length recombinant human N-terminal GST-tagged SRC expressed in Escherichia coli assessed as residual activity at 100 uM using KVEKIGEGTYGVVYK-amide as substrate by ADP-Glo bioluminescence assay relative to control relative to control; how it was run: as §1
[18] = target: Receptor-type tyrosine-protein kinase FLT3 (Homo sapiens) (UniProt P36888); assay: Inhibition of recombinant human N-terminal GST-tagged FLT3 (571 to 993 residues) expressed in baculovirus infected sf9 cells assessed as residual activity using myelin basic protein as substrate at 100 uM by ADP-Glo bioluminescence assay relative to control relative to control; how it was run: as §1
[19] = Inhibition of full length recombinant His6-tagged PI4K3beta (unknown origin) expressed in Sf9 insect cells using PI : PS as substrate in presence of [gamma-33P]-ATP by scintillation counting method; parameters: species or system Homo sapiens; conditions: read-out: IC50
[20] = target: Tyrosine-protein kinase ABL1 (Homo sapiens) (UniProt P00519); assay: Inhibition of full length ABL (unknown origin) assessed as residual activity at 100 uM by ADP-Glo bioluminescence assay relative to control relative to control; how it was run: as §1
[21] = system: Enterovirus A71; assay: Antiviral activity against Enterovirus 71 11316 clinical isolates incubated for 2 to 3 days; format: functional; conditions: Enterovirus A
[22] = Selectivity index, ratio of CC50 for human RD cells assessed as change in cell morphology to EC50 for Enterovirus 71; format: toxicity; conditions: read-out: Ratio CC50/EC50
How it was run: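 SI is CC50/EC50. CC50 is from microscopically detected morphology change in uninfected RD cells and EC50 from the EV71 CPE-reduction assay in RD cells.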

[23] = Inhibition of full length recombinant His6-tagged PI4K3alpha (unknown origin) expressed in Sf9 insect cells assessed as residual activity at 100 uM using PI : PS as substrate in presence of [gamma-33P]-ATP by scintillation counting method relative to control; conditions: Homo sapiens
[24] = target: Dual specificity tyrosine-phosphorylation-regulated kinase 1A (Homo sapiens) (UniProt Q13627); assay: Inhibition of human DYRK1A assessed as residual activity at 100 uM by ADP-Glo bioluminescence assay relative to control relative to control; how it was run: as §1
[25] = system: Coxsackievirus B3; assay: Antiviral activity against Coxsackievirus B3 after 2 to 3 days by cell based MTS assay; format: functional; conditions: Enterovirus B

Tyrosine-protein kinase HCK (Homo sapiens), sequence (P08631 2-526 limits assumed): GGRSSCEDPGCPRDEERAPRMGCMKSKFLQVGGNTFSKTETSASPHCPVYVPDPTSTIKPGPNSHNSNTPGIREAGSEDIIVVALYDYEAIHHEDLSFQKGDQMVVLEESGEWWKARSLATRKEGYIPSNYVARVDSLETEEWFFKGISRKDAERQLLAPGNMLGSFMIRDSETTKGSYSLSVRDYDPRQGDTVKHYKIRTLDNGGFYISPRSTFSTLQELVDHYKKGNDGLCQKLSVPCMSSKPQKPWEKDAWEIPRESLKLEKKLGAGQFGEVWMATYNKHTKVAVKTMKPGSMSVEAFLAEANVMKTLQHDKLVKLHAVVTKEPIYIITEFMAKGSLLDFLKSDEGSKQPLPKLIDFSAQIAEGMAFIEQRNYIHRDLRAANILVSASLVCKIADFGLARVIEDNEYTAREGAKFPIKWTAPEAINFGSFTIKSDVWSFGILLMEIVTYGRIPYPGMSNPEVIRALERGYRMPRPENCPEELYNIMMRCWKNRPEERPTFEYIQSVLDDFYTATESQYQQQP
Glycogen synthase kinase-3 beta (Homo sapiens), sequence (P49841 whole entry, looked up): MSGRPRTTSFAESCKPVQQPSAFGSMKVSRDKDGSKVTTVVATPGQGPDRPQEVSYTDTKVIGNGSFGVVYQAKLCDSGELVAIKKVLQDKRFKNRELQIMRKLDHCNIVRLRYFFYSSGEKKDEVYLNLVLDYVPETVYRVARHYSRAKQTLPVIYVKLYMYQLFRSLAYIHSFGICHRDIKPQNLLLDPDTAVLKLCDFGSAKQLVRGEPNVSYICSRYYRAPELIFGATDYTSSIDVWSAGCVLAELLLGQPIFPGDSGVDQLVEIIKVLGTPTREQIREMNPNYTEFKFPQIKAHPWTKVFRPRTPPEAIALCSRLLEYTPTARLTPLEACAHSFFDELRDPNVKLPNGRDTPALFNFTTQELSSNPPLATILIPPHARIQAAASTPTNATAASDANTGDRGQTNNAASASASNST
Focal adhesion kinase 1 (Homo sapiens), sequence (Q05397 2-1052 limits assumed): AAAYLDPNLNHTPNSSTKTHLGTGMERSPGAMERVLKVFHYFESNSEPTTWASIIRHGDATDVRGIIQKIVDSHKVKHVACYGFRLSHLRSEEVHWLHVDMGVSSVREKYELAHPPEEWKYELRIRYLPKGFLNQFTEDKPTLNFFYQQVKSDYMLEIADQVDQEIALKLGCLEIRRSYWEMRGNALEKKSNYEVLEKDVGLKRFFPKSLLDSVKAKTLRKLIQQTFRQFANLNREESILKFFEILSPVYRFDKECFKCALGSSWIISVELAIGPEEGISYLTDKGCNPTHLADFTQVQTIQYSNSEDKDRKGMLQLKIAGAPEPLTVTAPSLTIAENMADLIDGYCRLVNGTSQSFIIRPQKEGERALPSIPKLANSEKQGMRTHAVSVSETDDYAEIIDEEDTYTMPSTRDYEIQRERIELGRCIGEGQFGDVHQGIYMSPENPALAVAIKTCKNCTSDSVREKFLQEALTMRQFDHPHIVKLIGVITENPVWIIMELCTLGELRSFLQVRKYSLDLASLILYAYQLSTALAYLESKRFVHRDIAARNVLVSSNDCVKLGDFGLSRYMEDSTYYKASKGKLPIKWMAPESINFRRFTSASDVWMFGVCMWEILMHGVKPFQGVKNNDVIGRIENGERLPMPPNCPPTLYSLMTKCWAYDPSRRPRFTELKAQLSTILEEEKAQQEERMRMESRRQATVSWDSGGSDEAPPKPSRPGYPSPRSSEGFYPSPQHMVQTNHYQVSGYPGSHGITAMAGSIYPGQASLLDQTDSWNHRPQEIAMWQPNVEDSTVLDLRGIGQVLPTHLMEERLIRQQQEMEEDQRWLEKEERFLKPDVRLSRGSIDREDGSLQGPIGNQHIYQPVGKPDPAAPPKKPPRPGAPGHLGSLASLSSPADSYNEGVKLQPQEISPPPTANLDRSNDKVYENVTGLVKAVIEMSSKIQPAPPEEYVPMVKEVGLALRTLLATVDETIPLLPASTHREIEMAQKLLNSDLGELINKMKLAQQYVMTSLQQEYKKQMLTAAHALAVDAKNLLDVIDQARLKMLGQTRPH
Receptor-type tyrosine-protein kinase FLT3 (Homo sapiens), sequence (P36888 whole entry, the tested form may be a part): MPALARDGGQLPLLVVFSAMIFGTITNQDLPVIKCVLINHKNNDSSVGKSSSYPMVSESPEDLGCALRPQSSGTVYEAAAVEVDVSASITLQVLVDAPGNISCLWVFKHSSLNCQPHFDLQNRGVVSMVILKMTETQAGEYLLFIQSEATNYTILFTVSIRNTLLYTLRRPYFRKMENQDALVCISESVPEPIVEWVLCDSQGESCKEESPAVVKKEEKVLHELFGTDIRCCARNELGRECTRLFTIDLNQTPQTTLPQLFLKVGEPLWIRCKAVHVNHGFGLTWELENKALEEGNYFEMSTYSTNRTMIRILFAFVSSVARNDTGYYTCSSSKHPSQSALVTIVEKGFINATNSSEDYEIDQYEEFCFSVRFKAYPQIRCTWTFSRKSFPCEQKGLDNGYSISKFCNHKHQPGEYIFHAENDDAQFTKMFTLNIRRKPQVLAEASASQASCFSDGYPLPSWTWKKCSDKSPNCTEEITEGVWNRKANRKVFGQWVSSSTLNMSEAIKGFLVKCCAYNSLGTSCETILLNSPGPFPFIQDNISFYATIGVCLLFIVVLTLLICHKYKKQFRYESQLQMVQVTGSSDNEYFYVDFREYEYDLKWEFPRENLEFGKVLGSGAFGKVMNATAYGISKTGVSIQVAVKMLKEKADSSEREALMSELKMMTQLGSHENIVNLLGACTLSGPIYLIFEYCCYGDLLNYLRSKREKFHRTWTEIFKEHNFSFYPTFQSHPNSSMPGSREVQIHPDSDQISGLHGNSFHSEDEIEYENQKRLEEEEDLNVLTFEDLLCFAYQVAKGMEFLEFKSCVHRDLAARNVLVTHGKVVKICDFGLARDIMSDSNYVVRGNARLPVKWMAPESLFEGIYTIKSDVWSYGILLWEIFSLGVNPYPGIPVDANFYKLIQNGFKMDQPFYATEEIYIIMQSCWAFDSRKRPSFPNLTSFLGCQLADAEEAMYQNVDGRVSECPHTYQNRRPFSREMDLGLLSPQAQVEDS
Serine/threonine-protein kinase pim-1 (Homo sapiens), sequence (P11309 whole entry, looked up): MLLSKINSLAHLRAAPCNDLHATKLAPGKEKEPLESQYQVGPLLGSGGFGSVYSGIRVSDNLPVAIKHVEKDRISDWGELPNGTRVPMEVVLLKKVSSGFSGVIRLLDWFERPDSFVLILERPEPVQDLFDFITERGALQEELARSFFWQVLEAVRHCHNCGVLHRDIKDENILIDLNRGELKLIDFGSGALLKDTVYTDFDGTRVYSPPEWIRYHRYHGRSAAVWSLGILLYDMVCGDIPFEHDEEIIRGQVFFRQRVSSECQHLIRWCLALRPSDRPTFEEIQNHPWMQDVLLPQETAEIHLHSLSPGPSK
Tyrosine-protein kinase ABL1 (Homo sapiens), sequence (P00519 whole entry): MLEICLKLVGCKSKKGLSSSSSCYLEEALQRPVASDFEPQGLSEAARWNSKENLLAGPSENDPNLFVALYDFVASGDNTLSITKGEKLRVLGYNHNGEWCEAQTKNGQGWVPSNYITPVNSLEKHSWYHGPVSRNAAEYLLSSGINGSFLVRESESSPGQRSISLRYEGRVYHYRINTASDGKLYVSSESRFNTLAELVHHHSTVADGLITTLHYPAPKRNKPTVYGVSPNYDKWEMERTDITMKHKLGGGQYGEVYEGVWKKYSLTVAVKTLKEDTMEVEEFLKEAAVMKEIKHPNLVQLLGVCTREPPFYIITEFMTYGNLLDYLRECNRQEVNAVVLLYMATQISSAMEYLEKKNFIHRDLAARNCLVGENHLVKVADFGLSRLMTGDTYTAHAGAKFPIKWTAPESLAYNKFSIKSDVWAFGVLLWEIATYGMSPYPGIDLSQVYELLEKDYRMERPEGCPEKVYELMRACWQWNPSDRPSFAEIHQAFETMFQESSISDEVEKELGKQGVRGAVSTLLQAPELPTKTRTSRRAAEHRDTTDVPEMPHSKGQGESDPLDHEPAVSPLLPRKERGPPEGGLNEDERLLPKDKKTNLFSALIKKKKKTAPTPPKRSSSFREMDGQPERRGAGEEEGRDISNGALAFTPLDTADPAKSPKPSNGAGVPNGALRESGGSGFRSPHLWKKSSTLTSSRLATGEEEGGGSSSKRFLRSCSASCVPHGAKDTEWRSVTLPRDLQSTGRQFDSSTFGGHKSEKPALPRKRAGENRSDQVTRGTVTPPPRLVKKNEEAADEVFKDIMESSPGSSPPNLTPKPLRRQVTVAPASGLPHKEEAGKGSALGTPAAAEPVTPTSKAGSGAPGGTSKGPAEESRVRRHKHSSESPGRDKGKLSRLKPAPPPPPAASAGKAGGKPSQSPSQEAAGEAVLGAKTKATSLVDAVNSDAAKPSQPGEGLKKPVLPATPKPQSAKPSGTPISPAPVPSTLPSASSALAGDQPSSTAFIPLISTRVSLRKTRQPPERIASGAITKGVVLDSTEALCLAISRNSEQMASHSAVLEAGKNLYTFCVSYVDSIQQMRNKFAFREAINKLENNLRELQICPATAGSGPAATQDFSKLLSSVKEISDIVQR
Proto-oncogene tyrosine-protein kinase Src (Homo sapiens), sequence (P12931 2-536 limits assumed): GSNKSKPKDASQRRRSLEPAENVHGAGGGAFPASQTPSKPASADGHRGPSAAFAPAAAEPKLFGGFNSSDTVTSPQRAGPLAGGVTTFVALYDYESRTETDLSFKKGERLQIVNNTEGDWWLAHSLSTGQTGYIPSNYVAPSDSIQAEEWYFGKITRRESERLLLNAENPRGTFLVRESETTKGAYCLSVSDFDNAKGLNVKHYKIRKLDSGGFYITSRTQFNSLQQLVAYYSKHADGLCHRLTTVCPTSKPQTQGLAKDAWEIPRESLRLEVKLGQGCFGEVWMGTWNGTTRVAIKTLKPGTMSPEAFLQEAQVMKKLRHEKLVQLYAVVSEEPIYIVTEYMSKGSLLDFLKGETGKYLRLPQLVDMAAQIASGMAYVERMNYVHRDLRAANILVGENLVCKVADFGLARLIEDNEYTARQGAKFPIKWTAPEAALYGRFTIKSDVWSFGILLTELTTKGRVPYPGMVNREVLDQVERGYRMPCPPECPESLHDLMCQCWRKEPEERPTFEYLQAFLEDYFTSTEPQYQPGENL

CC(=O)c1cccc(Nc2nc(-c3sc(NC(=O)OC(C)(C)C)nc3C)cs2)c1
Activity [1]: 82%
EC50 [2]: 3580 nM
EC50 [3]: < 1390 nM
Activity [4]: 62%
EC50 [5]: 2930 nM
Activity [6]: inactive
EC50 [7]: 21000 nM
Activity [8]: 70%
EC50 [9]: 1170 nM
EC50 [10]: 970 nM
selectivity ratio [11]: 29.7
Activity [12]: 79%
Activity [13]: 49%
Activity [14]: 25%
Activity [15]: 100%
CC50 [16]: 42300 nM
Activity [17]: 32%
Activity [18]: 59%
IC50 [19]: 4670 nM
Activity [20]: 53%
EC50 [21]: < 1390 nM
selectivity ratio [22]: 71.1
Activity [23]: 69%
Activity [24]: 88%
EC50 [25]: 2740 nM
